# Legend:
# Ovis aries [1] = test: Percent reduction in Strongyloides eggs per gram, after treatment with 200 mg/kg dose of compound in sheep perorally; assay type: functional, Egg; conditions: route oral
# How it was run: (§1)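 Naturally parasitized lambs, dosed orally either with a suspension by stomach tube or with finely ground compound in gelatin capsules by balling gun. Activity was scored by the clinical test method, meaning a significant fall in helminth egg counts after treatment.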
# Canis familiaris [2] = species on record: Canis familiaris; test: Percent reduction in Ancylostoma eggs per gram, after treatment with 250 mg/dog dose of compound in a single treatment; assay type: functional, Canis lupus familiaris, Egg
# How it was run: (§2)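 Dogs naturally infected with Toxascaris leonina were experimentally infected with mixed Ancylostoma caninum and Uncinaria stenocephala larvae. Finely ground compound was given orally in gelatin capsules. Fecal egg counts were taken three times before and three times after treatment, and activity was taken as the fall in egg counts.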
# Ovis aries [3] = test: Percent reduction in Haemonchus eggs per gram, after treatment with 150 mg/kg dose of compound in sheep perorally; assay type: functional, Egg; conditions: route oral
# How it was run: (§3)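 Naturally parasitized lambs received compound orally, either as the aqueous suspension by stomach tube or as finely ground powder in gelatin capsules by balling gun. Activity was judged by the clinical test method, as a significant decrease in posttreatment helminth egg counts.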
# Ovis aries [4] = test: Percent reduction in Oesophagostomum eggs per gram, after treatment with 100 mg/kg dose of compound in sheep perorally; assay type: functional, Egg; conditions: route oral
# How it was run: (§4)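 Naturally parasitized lambs were dosed orally at the stated mg/kg. Dosing was either as a suspension of finely ground compound by stomach tube, or as ground compound weighed into gelatin capsules and given by balling gun. Activity was scored by the clinical test method: the decrease in posttreatment helminth eggs per gram.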
# Ovis aries [5] = test: Percent reduction in Haemonchus eggs per gram, after treatment with 400 mg/kg dose of compound in sheep perorally; assay type: functional, Egg; conditions: route oral; how it was run: as §4
# Canis familiaris [6] = species on record: Canis familiaris; test: Percent reduction in Uncinaria eggs per gram, after treatment with 250 mg/dog dose of compound in a single treatment; assay type: functional, Canis lupus familiaris, Egg
# Ovis aries [7] = test: Percent reduction in Haemonchus eggs per gram, after treatment with 200 mg/kg dose of compound in sheep perorally; assay type: functional, Egg; conditions: route oral; how it was run: as §4
# Ovis aries [8] = test: Percent reduction in Haemonchus eggs per gram, after treatment with 300 mg/kg dose of compound in sheep perorally; assay type: functional, Egg; conditions: route oral; how it was run: as §4
# Ovis aries [9] = test: Percent reduction in Trichostrongylus eggs per gram, after treatment with 200 mg/kg dose of compound in sheep perorally; assay type: functional, Egg; conditions: route oral
# Canis familiaris [10] = species on record: Canis familiaris; test: Percent reduction in Ancylostoma eggs per gram, after treatment with 200 mg/dog dose of compound in a single treatment; assay type: functional, Canis lupus familiaris, Egg; how it was run: as §2
# Ovis aries [11] = test: Percent reduction in Trichuris eggs per gram, after treatment with 200 mg/kg dose of compound in sheep perorally; assay type: functional, Egg; conditions: route oral
# Ovis aries [12] = test: Percent reduction in Moniezia eggs per gram, after treatment with 150 mg/kg dose of compound in sheep perorally; assay type: functional, Egg; conditions: route oral; how it was run: as §4
# Ovis aries [13] = test: Percent reduction in Oesophagostomum eggs per gram, after treatment with 150 mg/kg dose of compound in sheep perorally; assay type: functional, Egg; conditions: route oral; how it was run: as §4
# Canis familiaris [14] = species on record: Canis familiaris; test: Percent reduction in Uncinaria eggs per gram, after treatment with 275 mg/dog dose of compound in a single treatment; assay type: functional, Canis lupus familiaris, Egg
# Ovis aries [15] = test: Percent reduction in Nematodirus eggs per gram, after treatment with 100 mg/kg dose of compound in sheep perorally; assay type: functional, Egg; conditions: route oral; how it was run: as §4
# Ovis aries [16] = test: Percent reduction in Trichostrongylus eggs per gram, after treatment with 100 mg/kg dose of compound in sheep perorally; assay type: functional, Egg; conditions: route oral
# How it was run: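 Lambs naturally parasitized with helminths. Finely ground compound was given orally, either as an aqueous suspension by stomach tube or weighed into gelatin capsules given by balling gun. Activity was assessed by the clinical test method: the reduction in helminth egg counts after treatment.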
# Ovis aries [17] = test: Percent reduction in Nematodirus eggs per gram, after treatment with 150 mg/kg dose of compound in sheep perorally; assay type: functional, Egg; conditions: route oral; how it was run: as §4
# Ovis aries [18] = test: Percent reduction in Trichostrongylus eggs per gram, after treatment with 150 mg/kg dose of compound in sheep perorally; assay type: functional, Egg; conditions: route oral
# Ovis aries [19] = test: Percent reduction in Strongyloides eggs per gram, after treatment with 100 mg/kg dose of compound in sheep perorally; assay type: functional, Egg; conditions: route oral; how it was run: as §1
# Ovis aries [20] = test: Percent reduction in Ostertagia eggs per gram, after treatment with 200 mg/kg dose of compound in sheep perorally; assay type: functional, Egg; conditions: route oral; how it was run: as §1
# Ovis aries [21] = test: Percent reduction in Trichuris eggs per gram, after treatment with 400 mg/kg dose of compound in sheep perorally; assay type: functional, Egg; conditions: route oral
# Ovis aries [22] = test: Percent reduction in Cooperia eggs per gram, after treatment with 100 mg/kg dose of compound in sheep perorally; assay type: functional, Egg; conditions: route oral; how it was run: as §3
# Ovis aries [23] = test: Percent reduction in Trichuris eggs per gram, after treatment with 100 mg/kg dose of compound in sheep perorally; assay type: functional, Egg; conditions: route oral
# Canis familiaris [24] = species on record: Canis familiaris; test: Percent reduction in Ancylostoma eggs per gram, after treatment with 275 mg/dog dose of compound in a single treatment; assay type: functional, Canis lupus familiaris, Egg; how it was run: as §2
# Mus musculus [25] = species on record: Mus musculus; test: Percent clearance of Syphacaia obvelata from mouse after oral treatment of 0.25 mg/mouse/day of compound; assay type: functional
# How it was run: (§5)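 Mice naturally carrying Syphacia obvelata were experimentally infected with Nematospiroides dubius and Hymenolepis nana, then grouped after a 2-week prepatency. Finely ground compound was suspended in aqueous 0.10% carboxymethylcellulose, 0.04% polysorbate 80 and 0.0042% polyparaben, and 0.1 mL was given orally by cannula once daily for 4 days to five mice. Necropsy followed 2 days later, scoring presence or absence of each parasite. Control clearance was subtracted from the treated clearance.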
# Ovis aries [26] = test: Percent reduction in Strongyloides eggs per gram, after treatment with 400 mg/kg dose of compound in sheep perorally; assay type: functional, Egg; conditions: route oral; how it was run: as §1
# Ovis aries [27] = test: Percent reduction in Trichuris eggs per gram, after treatment with 300 mg/kg dose of compound in sheep perorally; assay type: functional, Egg; conditions: route oral
# Ovis aries [28] = test: Percent reduction in Ostertagia eggs per gram, after treatment with 150 mg/kg dose of compound in sheep perorally; assay type: functional, Egg; conditions: route oral; how it was run: as §4
# Ovis aries [29] = test: Percent reduction in Haemonchus eggs per gram, after treatment with 100 mg/kg dose of compound in sheep perorally; assay type: functional, Egg; conditions: route oral; how it was run: as §3
# Ovis aries [30] = test: Percent reduction in Ostertagia eggs per gram, after treatment with 300 mg/kg dose of compound in sheep perorally; assay type: functional, Egg; conditions: route oral; how it was run: as §1
# Ovis aries [31] = test: Percent reduction in Trichostrongylus eggs per gram, after treatment with 400 mg/kg dose of compound in sheep perorally; assay type: functional, Egg; conditions: route oral
# Ovis aries [32] = test: Percent reduction in Oesophagostomum eggs per gram, after treatment with 300 mg/kg dose of compound in sheep perorally; assay type: functional, Egg; conditions: route oral; how it was run: as §4
# Ovis aries [33] = test: Percent reduction in Nematodirus eggs per gram, after treatment with 300 mg/kg dose of compound in sheep perorally; assay type: functional, Egg; conditions: route oral; how it was run: as §4
# Ovis aries [34] = test: Percent reduction in Strongyloides eggs per gram, after treatment with 300 mg/kg dose of compound in sheep perorally; assay type: functional, Egg; conditions: route oral; how it was run: as §1
# Ovis aries [35] = test: Percent reduction in Ostertagia eggs per gram, after treatment with 100 mg/kg dose of compound in sheep perorally; assay type: functional, Egg; conditions: route oral; how it was run: as §4
# Canis familiaris [36] = species on record: Canis familiaris; test: Percent reduction in Uncinaria eggs per gram, after treatment with 200 mg/dog dose of compound in a single treatment; assay type: functional, Canis lupus familiaris, Egg
# How it was run: (§6)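 Dogs naturally infected with Toxascaris leonina were experimentally infected with mixed Ancylostoma caninum and Uncinaria stenocephala larvae. Finely ground compound was given orally in gelatin capsules. Three egg count determinations were made before and three after treatment in each experiment.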
# Ovis aries [37] = test: Percent reduction in Strongyloides eggs per gram, after treatment with 150 mg/kg dose of compound in sheep perorally; assay type: functional, Egg; conditions: route oral; how it was run: as §1
# Ovis aries [38] = test: Percent reduction in Ostertagia eggs per gram, after treatment with 400 mg/kg dose of compound in sheep perorally; assay type: functional, Egg; conditions: route oral; how it was run: as §1
# Ovis aries [39] = test: Percent reduction in Trichuris eggs per gram, after treatment with 150 mg/kg dose of compound in sheep perorally; assay type: functional, Egg; conditions: route oral
# Ovis aries [40] = test: Percent reduction in Trichostrongylus eggs per gram, after treatment with 300 mg/kg dose of compound in sheep perorally; assay type: functional, Egg; conditions: route oral
# Ovis aries [41] = test: Percent reduction in Nematodirus eggs per gram, after treatment with 200 mg/kg dose of compound in sheep perorally; assay type: functional, Egg; conditions: route oral; how it was run: as §4
# Canis familiaris [42] = species on record: Canis familiaris; test: Percent reduction in Toxascaris eggs per gram, after treatment with 200 mg/dog dose of compound in a single treatment; assay type: functional, Canis lupus familiaris, Egg; how it was run: as §6
# Ovis aries [43] = test: Percent reduction in Nematodirus eggs per gram, after treatment with 400 mg/kg dose of compound in sheep perorally; assay type: functional, Egg; conditions: route oral; how it was run: as §4
# Mus musculus [44] = species on record: Mus musculus; test: Percent clearance of Nematospiroides dubius from mouse oral treatment of 0.25 mg/mouse/day of compound; assay type: functional; how it was run: as §5
# Canis familiaris [45] = species on record: Canis familiaris; test: Percent reduction in Trichuris eggs per gram, after treatment with 200 mg/dog dose of compound in a single treatment; assay type: functional, Canis lupus familiaris, Egg
# Ovis aries [46] = test: Percent reduction in Oesophagostomum eggs per gram, after treatment with 200 mg/kg dose of compound in sheep perorally; assay type: functional, Egg; conditions: route oral; how it was run: as §4
# Ovis aries [47] = test: Percent reduction in Nematodirus eggs per gram, after treatment with 200 mg/kg dose of compound perorally in sheep; assay type: functional, Egg; conditions: route oral; how it was run: as §4
# Mus musculus [48] = species on record: Mus musculus; test: Percent clearance of Hymenolepis nana from mouse after oral treatment of 0.45 mg/mouse/day; assay type: functional; how it was run: as §5
# Ovis aries [49] = test: Percent reduction in Trichuris eggs per gram, after treatment with 200 mg/kg dose of compound perorally in sheep; assay type: functional, Egg; conditions: dose 100 mg/kg; route oral; in the assay text read “100 mg/kg” for “200 mg/kg”; how it was run: as §1
# Ovis aries [50] = test: Percent reduction in Oesophagostomum eggs per gram, after treatment with 200 mg/kg dose of compound perorally in sheep; assay type: functional, Egg; conditions: dose 100 mg/kg; route oral; in the assay text read “100 mg/kg” for “200 mg/kg”; how it was run: as §4
# Mus musculus [51] = species on record: Mus musculus; test: Percent clearance of Nematospiroides dubius from mouse after oral treatment of 0.45 mg/mouse/day; assay type: functional; how it was run: as §5
# Ovis aries [52] = test: Percent reduction in Haemonchus eggs per gram, after treatment with 200 mg/kg dose of compound perorally in sheep; assay type: functional, Egg; conditions: dose 100 mg/kg; route oral; in the assay text read “100 mg/kg” for “200 mg/kg”; how it was run: as §4
compound,measurement,setting,value
Cc1ccc(/C(Cl)=N/Nc2ccccc2)cc1,Reduction,Ovis aries [1],37%
same,Reduction,Canis familiaris [2],100%
same,Reduction,Ovis aries [3],100%
same,Reduction,Ovis aries [4],100%
same,Reduction,Ovis aries [5],100%
same,Reduction,Canis familiaris [6],100%
same,Reduction,Ovis aries [7],100%
same,Reduction,Ovis aries [8],100%
same,Reduction,Ovis aries [9],100%
same,Reduction,Canis familiaris [10],100%
same,Reduction,Ovis aries [11],0%
same,Reduction,Ovis aries [12],100%
same,Reduction,Ovis aries [13],79%
same,Reduction,Canis familiaris [14],99.8%
same,Reduction,Ovis aries [15],100%
same,Reduction,Ovis aries [16],73%
same,Reduction,Ovis aries [17],100%
same,Reduction,Ovis aries [18],98%
same,Reduction,Ovis aries [19],99%
same,Reduction,Ovis aries [20],100%
same,Reduction,Ovis aries [21],0%
same,Reduction,Ovis aries [22],100%
same,Reduction,Ovis aries [23],29%
same,Reduction,Canis familiaris [24],100%
same,Parasite_Clearance,Mus musculus [25],100%
same,Reduction,Ovis aries [26],100%
same,Reduction,Ovis aries [27],0%
same,Reduction,Ovis aries [28],100%
same,Reduction,Ovis aries [29],84%
same,Reduction,Ovis aries [30],100%
same,Reduction,Ovis aries [31],100%
same,Reduction,Ovis aries [32],100%
same,Reduction,Ovis aries [33],100%
same,Reduction,Ovis aries [34],100%
same,Reduction,Ovis aries [35],96%
same,Reduction,Canis familiaris [36],100%
same,Reduction,Ovis aries [37],100%
same,Reduction,Ovis aries [38],100%
same,Reduction,Ovis aries [39],25%
same,Reduction,Ovis aries [40],100%
same,Reduction,Ovis aries [41],100%
same,Reduction,Canis familiaris [42],100%
same,Reduction,Ovis aries [43],100%
same,Parasite_Clearance,Mus musculus [44],20%
same,Reduction,Canis familiaris [45],100%
same,Reduction,Ovis aries [46],100%
Cl/C(=N\Nc1ccccc1)c1ccccc1,Reduction,Ovis aries [47],100%
same,Parasite_Clearance,Mus musculus [48],40%
same,Reduction,Ovis aries [49],0%
same,Reduction,Ovis aries [50],89%
same,Parasite_Clearance,Mus musculus [51],100%
same,Reduction,Ovis aries [52],87%
